Test results published in ChEMBL document CHEMBL1629527, “In vitro antifungal activities of bis(alkylpyridinium)alkane compounds against pathogenic yeasts and molds” (Antimicrob Agents Chemother, 2010).

Columns and labels:
Candida dubliniensis [1] = assay: Antifungal activity against Candida dubliniensis after 24 to 72 hrs by broth microdilution method; type: functional
Method in brief: (§1)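 Broth microdilution MIC per CLSI M27-A3 (yeasts) or M38-A2 (molds). RPMI 1640 with L-glutamine, without bicarbonate, buffered to pH 7.0 with 0.165 M MOPS. Final test range for the compounds was 0.175–87.5 μM. Incubation at 35°C with visual reading at 24–72 h. MIC was the lowest concentration giving 100% inhibition versus the growth control (azoles 50% or 100%, by organism). Each isolate was run in duplicate in two independent experiments.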

Candida tropicalis [2] = assay: Antifungal activity against Candida tropicalis after 48 to 72 hrs; type: functional
Method in brief: (§2)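 MFC: after the MIC read, 30-μl aliquots from each well without visible growth were plated onto Sabouraud dextrose agar and incubated at 35°C. Reading was at 48–72 h for yeasts and up to 7 days for molds. MFC was the lowest concentration with no colonies.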

Pichia kudriavzevii [3] = assay: Antifungal activity against Candida krusei ATCC 6258 after 24 to 72 hrs by broth microdilution method; type: functional; method in brief: as §1
Rhizopus arrhizus [4] = assay: Antifungal activity against Rhizopus oryzae 05-203111 after 24 to 72 hrs by broth microdilution method; type: functional
Method in brief: (§3)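 Mold isolates subcultured on potato dextrose agar, then tested by CLSI M38-A2 broth microdilution in RPMI 1640 (L-glutamine, no bicarbonate) buffered to pH 7.0 with 0.165 M MOPS. Compounds were dissolved in water and tested at a final 0.175–87.5 μM. Plates were incubated at 35°C. MIC was read visually as the lowest concentration giving 100% inhibition versus the growth control. Each isolate was run in duplicate in two independent experiments.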

Cryptococcus neoformans [5] = assay: Antifungal activity against Cryptococcus neoformans ATCC 90112 after 24 to 72 hrs by broth microdilution method; type: functional; method in brief: as §1
Candida albicans [6] = assay: Antifungal activity against Candida albicans after 48 to 72 hrs; type: functional; method in brief: as §2
Candida albicans [7] = assay: Antifungal activity against Candida albicans ATCC 10231 after 24 to 72 hrs by broth microdilution method; type: functional; method in brief: as §1
Lomentospora prolificans = assay: Antifungal activity against Scedosporium prolificans 05-203060 after 24 to 72 hrs by broth microdilution method; type: functional; method in brief: as §3
Nakaseomyces glabratus [8] = assay: Antifungal activity against Candida glabrata after 48 to 72 hrs; type: functional; method in brief: as §2
Candida parapsilosis [9] = assay: Antifungal activity against Candida parapsilosis after 24 to 72 hrs by broth microdilution method; type: functional; conditions: Lodderomyces parapsilosis; method in brief: as §1
Pichia kudriavzevii [10] = assay: Antifungal activity against Candida krusei 04-202328 after 24 to 72 hrs by broth microdilution method; type: functional; method in brief: as §1
Candida dubliniensis [11] = assay: Antifungal activity against Candida dubliniensis after 48 to 72 hrs; type: functional; method in brief: as §2
Nakaseomyces glabratus [12] = assay: Antifungal activity against Candida glabrata after 24 to 72 hrs by broth microdilution method; type: functional; method in brief: as §1
Pichia kudriavzevii [13] = assay: Antifungal activity against Candida krusei after 24 to 72 hrs by broth microdilution method; type: functional; method in brief: as §1
Clavispora lusitaniae = assay: Antifungal activity against Candida lusitaniae after 24 to 72 hrs by broth microdilution method; type: functional; method in brief: as §1
Fusarium solani = assay: Antifungal activity against Fusarium solani 04-203102 after 24 to 72 hrs by broth microdilution method; type: functional; method in brief: as §3
[14] = tested on: Cryptococcus gattii species complex; assay: Antifungal activity against Cryptococcus gattii after 24 to 72 hrs by broth microdilution method; type: functional, Cryptococcus bacillisporus; method in brief: as §1
Candida parapsilosis [15] = assay: Antifungal activity against Candida parapsilosis after 48 to 72 hrs; type: functional; method in brief: as §2
[16] = Antifungal activity against Exophiala jeanselmei 03-200268 after 24 to 72 hrs by broth microdilution method; type: functional; method in brief: as §1
Candida tropicalis [17] = assay: Antifungal activity against Candida tropicalis after 24 to 72 hrs by broth microdilution method; type: functional; method in brief: as §1
Candida albicans [18] = assay: Antifungal activity against Candida albicans ATCC 90028 after 24 to 72 hrs by broth microdilution method; type: functional; method in brief: as §1
Cryptococcus neoformans [19] = assay: Antifungal activity against Cryptococcus neoformans 05-202523 after 48 to 72 hrs; type: functional; method in brief: as §2
[20] = tested on: Meyerozyma guilliermondii; assay: Antifungal activity against Candida guilliermondii after 24 to 72 hrs by broth microdilution method; type: functional; method in brief: as §1
Candida albicans [21] = assay: Antifungal activity against Candida albicans after 24 to 72 hrs by broth microdilution method; type: functional
Method in brief: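 CLSI M27-A3 broth microdilution for yeasts in RPMI 1640 with L-glutamine and no bicarbonate, buffered with 0.165 M MOPS to pH 7.0. Compounds were dissolved in water and tested at 0.175–87.5 μM final, 35°C. MIC was read visually at 24–72 h as 100% inhibition versus growth control. For MFC, 30 μl from clear wells went onto SDA at 35°C for 48–72 h, reading the lowest concentration without colonies. Duplicates, two independent runs.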

Scedosporium apiospermum = assay: Antifungal activity against Scedosporium apiospermum 05-203100 after 24 to 72 hrs by broth microdilution method; type: functional; method in brief: as §3
Candida parapsilosis [22] = assay: Antifungal activity against Candida parapsilosis ATCC 22019 after 24 to 72 hrs by broth microdilution method; type: functional; conditions: Lodderomyces parapsilosis; method in brief: as §1
Aspergillus flavus = assay: Antifungal activity against Aspergillus flavus ATCC 204304 after 24 to 72 hrs by broth microdilution method; type: functional; method in brief: as §1
Rhizopus arrhizus [23] = assay: Antifungal activity against Rhizopus oryzae 05-203111 after 48 to 72 hrs; type: functional
Method in brief: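 After the broth microdilution MIC read, suspension from every well without visible growth was plated onto Sabouraud dextrose agar and incubated at 35°C, up to 7 days for molds. MFC was taken as the lowest drug concentration with no colonies.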

[24] = tested on: Meyerozyma guilliermondii; assay: Antifungal activity against Candida guilliermondii after 48 to 72 hrs; type: functional; method in brief: as §2
Aspergillus fumigatus = assay: Antifungal activity against Aspergillus fumigatus ATCC 204305 after 24 to 72 hrs by broth microdilution method; type: functional; method in brief: as §1
Candida parapsilosis [25] = assay: Antifungal activity against Candida parapsilosis 04-202398 after 24 to 72 hrs by broth microdilution method; type: functional; conditions: Lodderomyces parapsilosis; method in brief: as §1
Exophiala spinifera = assay: Antifungal activity against Exophiala spinifera 03-200803 after 24 to 72 hrs by broth microdilution method; type: functional; method in brief: as §3
Pichia kudriavzevii [26] = assay: Antifungal activity against Candida krusei after 48 to 72 hrs; type: functional; method in brief: as §2
Lichtheimia corymbifera = assay: Antifungal activity against Absidia corymbifera 04-200170 after 24 to 72 hrs by broth microdilution method; type: functional; method in brief: as §1

Work on `C=CCCCc1cc[n+](CCCCCCCCCCCC[n+]2ccc(CCCC=C)cc2)cc1.[Cl-].[Cl-]` yielded an MIC (Candida dubliniensis [1]) of 2.22 µg/mL, an MIC50 (Candida dubliniensis [1]) of 1.47 µg/mL and an MIC90 (Candida dubliniensis [1]) of 2.93 µg/mL. It also gave an MFC50 (Candida tropicalis [2]) of 0.75 µg/mL, an MFC90 (Candida tropicalis [2]) of 1.47 µg/mL and an MFC (Candida tropicalis [2]; Candida tropicalis) of 0.37 µg/mL. It also gave an MIC (Pichia kudriavzevii [3]) of 5.9 µg/mL, an MIC (Rhizopus arrhizus [4]) of 5.9 µg/mL and an MIC (Cryptococcus neoformans [5]) of 11.8 µg/mL. It also gave an MFC50 (Candida albicans [6]) of 1.47 µg/mL, an MFC90 (Candida albicans [6]) of 1.47 µg/mL and an MFC (Candida albicans [6]; Candida albicans) of 0.75 µg/mL. It also gave an MIC (Candida albicans [7]) of 1.48 µg/mL, an MIC (Lomentospora prolificans) of 1.48 µg/mL and an MFC50 (Nakaseomyces glabratus [8]) of 1.47 µg/mL. It also gave an MFC90 (Nakaseomyces glabratus [8]) of 5.87 µg/mL, an MFC (Nakaseomyces glabratus [8]; Nakaseomyces glabratus) of 0.75 µg/mL and an MIC (Candida parapsilosis [9]) of 23.5 µg/mL. For the same compound, the MIC50 (Candida parapsilosis [9]) was 23.5 µg/mL, the MIC90 (Candida parapsilosis [9]) was 23.5 µg/mL and the MIC (Pichia kudriavzevii [10]) was 11.8 µg/mL. For the same compound, the MFC50 (Candida dubliniensis [11]) was 2.93 µg/mL, the MFC90 (Candida dubliniensis [11]) was 2.93 µg/mL and the MFC (Candida dubliniensis [11]; Candida dubliniensis) was 1.47 µg/mL. For the same compound, the MIC (Nakaseomyces glabratus [12]) was 0.975 µg/mL, the MIC50 (Nakaseomyces glabratus [12]) was 1.47 µg/mL and the MIC90 (Nakaseomyces glabratus [12]) was 1.47 µg/mL. The MIC (Pichia kudriavzevii [13]) was 3.38 µg/mL, the MIC50 (Pichia kudriavzevii [13]) was 2.94 µg/mL and the MIC90 (Pichia kudriavzevii [13]) was 5.87 µg/mL. The MIC (Clavispora lusitaniae) was 2.74 µg/mL, the MIC50 (Clavispora lusitaniae) was 2.93 µg/mL and the MIC90 (Clavispora lusitaniae) was 2.93 µg/mL. For the same compound, the MIC (Fusarium solani) was 47.3 µg/mL, the MIC [14] was 1.81 µg/mL and the MIC50 [14] was 1.48 µg/mL. It also gave an MIC90 [14] of 2.94 µg/mL, an MFC50 (Candida parapsilosis [15]) of 23.5 µg/mL and an MFC90 (Candida parapsilosis [15]) of 23.5 µg/mL. The MFC (Candida parapsilosis [15]; Lodderomyces parapsilosis) was 23.5 µg/mL, the MIC [16] was 5.9 µg/mL and the MIC (Candida tropicalis [17]) was 0.746 µg/mL. The MIC50 (Candida tropicalis [17]) was 0.75 µg/mL, the MIC90 (Candida tropicalis [17]) was 1.47 µg/mL and the MIC (Candida albicans [18]) was 1.48 µg/mL. It also gave an MFC (Cryptococcus neoformans [19]) of 23.7 µg/mL, an MIC [20] of 1.69 µg/mL and an MIC50 [20] of 1.47 µg/mL. It also gave an MIC90 [20] of 1.47 µg/mL, an MIC (Candida albicans [21]) of 1.28 µg/mL and an MIC50 (Candida albicans [21]) of 1.47 µg/mL. The MIC90 (Candida albicans [21]) was 1.47 µg/mL, the MIC (Scedosporium apiospermum) was 11.8 µg/mL and the MIC (Candida parapsilosis [22]) was 1.48 µg/mL. It also gave an MIC (Aspergillus flavus) of over 47.3 µg/mL, an MFC (Rhizopus arrhizus [23]) of 23.7 µg/mL and an MFC50 [24] of 1.47 µg/mL. For the same compound, the MFC90 [24] was 5.87 µg/mL, the MFC ([24]; Meyerozyma guilliermondii) was 0.75 µg/mL and the MIC (Aspergillus fumigatus) was over 47.3 µg/mL. It also gave an MIC (Candida parapsilosis [25]) of 47.3 µg/mL, an MIC (Exophiala spinifera) of 0.74 µg/mL and an MFC50 (Pichia kudriavzevii [26]) of 5.87 µg/mL. For the same compound, the MFC90 (Pichia kudriavzevii [26]) was 11.74 µg/mL, the MFC (Pichia kudriavzevii [26]; Pichia kudriavzevii) was 0.75 µg/mL and the MIC (Lichtheimia corymbifera) was over 47.3 µg/mL.
